Source: ChEMBL document CHEMBL1155277, “Synthesis of new 4-isopropylthiazole hydrazide analogs and some derived clubbed triazole, oxadiazole ring systems--a novel class of potential antibacterial, antifungal and antitubercular agents” (Eur J Med Chem, 2009)
Converted amounts (≈) assume the structure as drawn.

What was measured:
[1] = system: Mycobacterium tuberculosis; assay: Antitubercular activity against Mycobacterium tuberculosis H37Rv after 21 days by broth dilution assay; assay type: functional; conditions: 504 h
How it was run: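 H37Rv frozen stock in Middlebrook 7H9 broth with 10% albumin-dextrose-catalase and 0.2% glycerol, thawed and diluted to 10⁵ cfu mL⁻¹. Compounds dissolved in DMSO, diluted in broth (final DMSO 1.3%). U-tubes inoculated, incubated 37 °C for 21 days. Growth scored visually against drug-free and inoculum-free controls and isoniazid. MIC = lowest concentration inhibiting […] of starting population.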

Bacillus subtilis = assay: Antimicrobial activity against Bacillus subtilis ATCC 60511 after 24 hrs by broth microdilution method; assay type: functional; conditions: ATCC 60511, 24 h
How it was run: (§1)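 Broth microdilution in tubes. Compounds were dissolved at 10 mg in 1 mL DMSO and diluted in Mueller-Hinton Broth for bacteria or Sabouraud Liquid Medium for yeasts and A. niger. Final concentrations were 1–500 µg/mL (1, 2, 4, 8, 16, 31.25, 62.5, 125, 250, 500), with DMSO at most 1% v/v. Inoculum was 10^5 cfu/mL, incubated at 37 °C for 24 h. MIC was the lowest concentration giving complete growth inhibition. Media and media-plus-DMSO served as growth controls.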

Klebsiella pneumoniae = assay: Antimicrobial activity against Klebsiella pneumoniae ATCC 10031 after 24 hrs by broth microdilution method; assay type: functional; conditions: ATCC 10031, 24 h; how it was run: as §1
Enterococcus faecalis = assay: Antimicrobial activity against Streptococcus faecalis ATCC 14506 after 24 hrs by broth microdilution method; assay type: functional; conditions: ATCC 14506, 24 h; how it was run: as §1
Staphylococcus aureus = assay: Antimicrobial activity against Staphylococcus aureus ATCC 11632 after 24 hrs by broth microdilution method; assay type: functional; conditions: ATCC 11632, 24 h; how it was run: as §1
A549 = assay: Cytotoxicity against human A549 cell at 250 uM by MTT assay relative to control; assay type: cell-based; conditions: a549, 250 µM
How it was run: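 A549 lung adenocarcinoma cells were grown with 10% and 0.2% FBS. Compounds were held as 10 mM DMSO stocks and diluted in culture medium; cells were treated at 250 µM. Viability was read by MTT reduction against untreated cells and a DMSO vehicle control. The work was done as two experiments, each with triplicate readings.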

Candida tropicalis = assay: Antimicrobial activity against Candida tropicalis ATCC 1369 after 24 hrs by broth microdilution method; assay type: functional; conditions: ATCC 1369, 24 h; how it was run: as §1
Aspergillus niger = assay: Antimicrobial activity against Aspergillus niger ATCC 6275 after 24 hrs by broth microdilution method; assay type: functional; conditions: ATCC 6275, 24 h; how it was run: as §1
Escherichia coli = assay: Antimicrobial activity against Escherichia […] after 24 hrs by broth microdilution method; assay type: functional; how it was run: as §1
Pseudomonas aeruginosa = assay: Antimicrobial activity against Pseudomonas aeruginosa ATCC 10145 after 24 hrs by broth microdilution method; assay type: functional; conditions: ATCC 10145, 24 h; how it was run: as §1
Saccharomyces cerevisiae = assay: Antimicrobial activity against Saccharomyces cerevisiae ATCC 9763 after 24 hrs by broth microdilution method; assay type: functional; conditions: ATCC 9763, 24 h; how it was run: as §1

Structure (SMILES)	MIC [1] [µg/mL]	MIC (Bacillus subtilis) [µg/mL]	MIC (Klebsiella pneumoniae) [µg/mL]	MIC (Enterococcus faecalis) [µg/mL]	MIC (Staphylococcus aureus) [µg/mL]	Activity (A549) [%]	MIC (Candida tropicalis) [µg/mL]	MIC (Aspergillus niger) [µg/mL]	MIC (Escherichia coli) [µg/mL]	MIC (Pseudomonas aeruginosa) [µg/mL]	MIC (Saccharomyces cerevisiae) [µg/mL]
COc1cc(C2OC(c3nc(C(C)C)cs3)=NN2C(C)=O)cc(OC)c1OC (stereo unspecified)	31.2 (≈ 77.1 µM)	16 (≈ 39.5 µM)	31.2 (≈ 77.1 µM)	16 (≈ 39.5 µM)	62.5 (≈ 154 µM)	50	16 (≈ 39.5 µM)	16 (≈ 39.5 µM)	31.2 (≈ 77.1 µM)	16 (≈ 39.5 µM)	31.2 (≈ 77.1 µM)
CC(C)c1csc(-c2nnc(S)n2N)n1	8 (≈ 33.1 µM)	8 (≈ 33.1 µM)	31.2 (≈ 129 µM)	31.2 (≈ 129 µM)	125 (≈ 518 µM)	50	8 (≈ 33.1 µM)	8 (≈ 33.1 µM)	31.2 (≈ 129 µM)	16 (≈ 66.3 µM)	16 (≈ 66.3 µM)
C/C(=N/NC(=O)c1nc(C(C)C)cs1)c1ccccc1	125 (≈ 435 µM)	250 (≈ 870 µM)	125 (≈ 435 µM)	250 (≈ 870 µM)	250 (≈ 870 µM)	–	500 (≈ 1740 µM)	250 (≈ 870 µM)	125 (≈ 435 µM)	250 (≈ 870 µM)	500 (≈ 1740 µM)
C/C(=N/NC(=O)c1nc(C(C)C)cs1)c1ccc(Cl)cc1	62.5 (≈ 194 µM)	31.2 (≈ 97.1 µM)	125 (≈ 388 µM)	125 (≈ 388 µM)	125 (≈ 388 µM)	–	125 (≈ 388 µM)	125 (≈ 388 µM)	125 (≈ 388 µM)	125 (≈ 388 µM)	125 (≈ 388 µM)
CC(C)c1csc(C(=O)N/N=C/c2ccc(O)cc2)n1	125 (≈ 432 µM)	125 (≈ 432 µM)	31.2 (≈ 108 µM)	125 (≈ 432 µM)	125 (≈ 432 µM)	–	16 (≈ 55.3 µM)	31.2 (≈ 108 µM)	31.2 (≈ 108 µM)	16 (≈ 55.3 µM)	31.2 (≈ 108 µM)
COc1cc(/C=N/NC(=O)c2nc(C(C)C)cs2)cc(OC)c1OC	125 (≈ 344 µM)	125 (≈ 344 µM)	125 (≈ 344 µM)	250 (≈ 688 µM)	500 (≈ 1380 µM)	–	62.5 (≈ 172 µM)	31.2 (≈ 86 µM)	125 (≈ 344 µM)	31.2 (≈ 86 µM)	125 (≈ 344 µM)
CC(C)c1csc(C(=O)NN)n1	125 (≈ 675 µM)	250 (≈ 1350 µM)	250 (≈ 1350 µM)	125 (≈ 675 µM)	250 (≈ 1350 µM)	–	500 (≈ 2700 µM)	125 (≈ 675 µM)	125 (≈ 675 µM)	125 (≈ 675 µM)	250 (≈ 1350 µM)
CC(=O)N1N=C(c2nc(C(C)C)cs2)OC1c1ccc([N+](=O)[O-])cc1 (stereo unspecified)	62.5 (≈ 173 µM)	250 (≈ 694 µM)	125 (≈ 347 µM)	125 (≈ 347 µM)	125 (≈ 347 µM)	–	125 (≈ 347 µM)	31.2 (≈ 86.7 µM)	250 (≈ 694 µM)	125 (≈ 347 µM)	500 (≈ 1390 µM)
CC(C)=NNC(=O)c1nc(C(C)C)cs1	125 (≈ 555 µM)	125 (≈ 555 µM)	125 (≈ 555 µM)	125 (≈ 555 µM)	250 (≈ 1110 µM)	–	125 (≈ 555 µM)	500 (≈ 2220 µM)	125 (≈ 555 µM)	125 (≈ 555 µM)	500 (≈ 2220 µM)
C/C(=N/NC(=O)c1nc(C(C)C)cs1)c1ccc(O)cc1	125 (≈ 412 µM)	250 (≈ 824 µM)	250 (≈ 824 µM)	125 (≈ 412 µM)	125 (≈ 412 µM)	–	31.2 (≈ 103 µM)	125 (≈ 412 µM)	125 (≈ 412 µM)	125 (≈ 412 µM)	31.2 (≈ 103 µM)
OC(Cn1cncn1)(Cn1cncn1)c1ccc(F)cc1F [FLUCONAZOLE]	–	–	–	–	–	–	≤ 1	≤ 1	–	–	≤ 1
CC(=O)N1N=C(c2nc(C(C)C)cs2)OC1c1cccc(Cl)c1Cl (stereo unspecified)	62.5 (≈ 163 µM)	16 (≈ 41.6 µM)	125 (≈ 325 µM)	16 (≈ 41.6 µM)	125 (≈ 325 µM)	–	16 (≈ 41.6 µM)	31.2 (≈ 81.3 µM)	125 (≈ 325 µM)	31.2 (≈ 81.3 µM)	16 (≈ 41.6 µM)
O=C(O)c1cn(C2CC2)c2cc(N3CCNCC3)c(F)cc2c1=O [CIPROFLOXACIN]	–	≤ 1	≤ 1	≤ 5	≤ 5	–	–	–	≤ 1	≤ 5	–
CC(C)c1csc(C(=O)N/N=C/c2ccc([N+](=O)[O-])cc2)n1	125 (≈ 393 µM)	125 (≈ 393 µM)	125 (≈ 393 µM)	250 (≈ 785 µM)	125 (≈ 393 µM)	–	62.5 (≈ 196 µM)	31.2 (≈ 98.2 µM)	31.2 (≈ 98.2 µM)	125 (≈ 393 µM)	125 (≈ 393 µM)
